Reference: ChEMBL document CHEMBL3792365, “Dioxol and dihydrodioxin analogs of 2- and 3-phenylacetonitriles as potent anti-cancer agents with nanomolar activity against a variety of human cancer cells” (2016)

Legend:
Type in all cases: functional
NCI-H522 = experiment: Growth inhibition of human NCI-H522 cells after 48 hrs by sulforhodamine B assay; settings: NCI-H522, 48 h
Procedure, shortened: (§1)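 Five-dose concentration series run across a panel of 60 human tumour cell lines. GI50 is taken as the drug concentration giving a 50% reduction in net protein increase relative to untreated control cells.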

[1] = Growth inhibition of human SF268 cells after 48 hrs by sulforhodamine B assay; settings: SF-268, 48 h; procedure, shortened: as §1
[2] = Growth inhibition of human UACC257 cells at 10 uM after 48 hrs by sulforhodamine B assay; settings: UACC-257, 48 h, values are per cent of control
[3] = Growth inhibition of human HCC2998 cells after 48 hrs by sulforhodamine B assay; settings: HCC 2998, 48 h
Procedure, shortened: (§2)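 Five-dose testing against a 60-line human tumor cell panel. GI50 is the drug concentration giving a 50% reduction in net protein increase relative to untreated control cells.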

[4] = Growth inhibition of human HOP62 cells at 10 uM after 48 hrs by sulforhodamine B assay; settings: HOP-62, 48 h, values are per cent of control
[5] = Growth inhibition of human SKOV3 cells after 48 hrs by sulforhodamine B assay; settings: SK-OV-3, 48 h; procedure, shortened: as §1
[6] = Growth inhibition of human SW620 cells after 48 hrs by sulforhodamine B assay; settings: SW-620, 48 h; procedure, shortened: as §1
[7] = Growth inhibition of human IGROV1 cells at 10 uM after 48 hrs by sulforhodamine B assay; settings: IGROV-1, 48 h, values are per cent of control
[8] = Growth inhibition of human MOLT4 cells after 48 hrs by sulforhodamine B assay; settings: MOLT-4, 48 h; procedure, shortened: as §1
MDA-MB-435 = experiment: Growth inhibition of human MDA-MB-435 cells after 48 hrs by sulforhodamine B assay; settings: MDA-MB-435, 48 h; procedure, shortened: as §2
CCRF-CEM [9] = experiment: Growth inhibition of human CCRF-CEM cells after 48 hrs by sulforhodamine B assay; procedure, shortened: as §2
[10] = Growth inhibition of human PC3 cells after 48 hrs by sulforhodamine B assay; settings: PC-3, 48 h; procedure, shortened: as §1
[11] = Growth inhibition of human Hs 578T cells after 48 hrs by sulforhodamine B assay; procedure, shortened: as §2
[12] = Growth inhibition of human HCC2998 cells at 10 uM after 48 hrs by sulforhodamine B assay; settings: HCC 2998, 48 h, values are per cent of control
MCF7 = experiment: Growth inhibition of human MCF7 cells at 10 uM after 48 hrs by sulforhodamine B assay; settings: MCF7, 48 h, values are per cent of control
[13] = Growth inhibition of human MOLT4 cells at 10 uM after 48 hrs by sulforhodamine B assay; settings: MOLT-4, 48 h, values are per cent of control
[14] = Growth inhibition of human HCT116 cells after 48 hrs by sulforhodamine B assay; settings: HCT-116, 48 h; procedure, shortened: as §2
SK-MEL-28 [15] = experiment: Growth inhibition of human SK-MEL-28 cells at 10 uM after 48 hrs by sulforhodamine B assay; settings: SK-MEL-28, 48 h, values are per cent of control
[16] = Growth inhibition of human OVCAR3 cells after 48 hrs by sulforhodamine B assay; settings: OVCAR-3, 48 h; procedure, shortened: as §1
[17] = Growth inhibition of human HCT15 cells after 48 hrs by sulforhodamine B assay; settings: HCT-15, 48 h; procedure, shortened: as §2
A549 = experiment: Growth inhibition of human A549/ATCC cells after 48 hrs by sulforhodamine B assay; settings: A549, 48 h; procedure, shortened: as §2
[18] = Growth inhibition of human SNB19 cells after 48 hrs by sulforhodamine B assay; settings: SNB-19, 48 h; procedure, shortened: as §1
[19] = Growth inhibition of human HL-60(TB) cells at 10 uM after 48 hrs by sulforhodamine B assay; settings: HL-60, 48 h, values are per cent of control
SK-MEL-2 [20] = experiment: Growth inhibition of human SK-MEL-2 cells after 48 hrs by sulforhodamine B assay; settings: SK-MEL-2, 48 h; procedure, shortened: as §1
[21] = Growth inhibition of human HOP92 cells after 48 hrs by sulforhodamine B assay; settings: HOP-92, 48 h; procedure, shortened: as §2
CCRF-CEM [22] = experiment: Growth inhibition of human CCRF-CEM cells at 10 uM after 48 hrs by sulforhodamine B assay; settings: values are per cent of control
Malme-3M = experiment: Growth inhibition of human MALME-3M cells at 10 uM after 48 hrs by sulforhodamine B assay; settings: values are per cent of control
[23] = Growth inhibition of human RPMI8226 cells after 48 hrs by sulforhodamine B assay; settings: RPMI-8226, 48 h; procedure, shortened: as §1
786-0 = experiment: Growth inhibition of human 786-0 cells at 10 uM after 48 hrs by sulforhodamine B assay; settings: 786-0, 48 h, values are per cent of control
[24] = Growth inhibition of human COLO205 cells after 48 hrs by sulforhodamine B assay; settings: COLO 205, 48 h; procedure, shortened: as §2
[25] = Growth inhibition of human RXF393 cells at 10 uM after 48 hrs by sulforhodamine B assay; settings: RXF 393, 48 h, values are per cent of control
KM12 = experiment: Growth inhibition of human KM12 cells after 48 hrs by sulforhodamine B assay; settings: KM12, 48 h; procedure, shortened: as §2
[26] = Growth inhibition of human OVCAR4 cells after 48 hrs by sulforhodamine B assay; settings: OVCAR-4, 48 h; procedure, shortened: as §1
SK-MEL-28 [27] = experiment: Growth inhibition of human SK-MEL-28 cells after 48 hrs by sulforhodamine B assay; settings: SK-MEL-28, 48 h; procedure, shortened: as §1
[28] = Growth inhibition of human UACC62 cells after 48 hrs by sulforhodamine B assay; settings: UACC-62, 48 h
Procedure, shortened: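 Five-dose testing across the 60-line human tumour cell panel. GI50 is the drug concentration that gives a 50% reduction in net protein increase relative to control cells.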

[29] = Growth inhibition of human SNB75 cells at 10 uM after 48 hrs by sulforhodamine B assay; settings: SNB-75, 48 h, values are per cent of control
SR = experiment: Growth inhibition of human SR cells after 48 hrs by sulforhodamine B assay; procedure, shortened: as §1
[30] = Growth inhibition of human RPMI8226 cells at 10 uM after 48 hrs by sulforhodamine B assay; settings: RPMI-8226, 48 h, values are per cent of control
SK-MEL-2 [31] = experiment: Growth inhibition of human SK-MEL-2 cells at 10 uM after 48 hrs by sulforhodamine B assay; settings: SK-MEL-2, 48 h, values are per cent of control
[32] = Growth inhibition of human LOXIMVI cells after 48 hrs by sulforhodamine B assay; settings: LOX IMVI; procedure, shortened: as §2
[33] = Growth inhibition of human PC3 cells at 10 uM after 48 hrs by sulforhodamine B assay; settings: PC-3, 48 h, values are per cent of control
[34] = Growth inhibition of human OVCAR3 cells at 10 uM after 48 hrs by sulforhodamine B assay; settings: OVCAR-3, 48 h, values are per cent of control
[35] = Growth inhibition of human HOP92 cells at 10 uM after 48 hrs by sulforhodamine B assay; settings: HOP-92, 48 h, values are per cent of control
[36] = Growth inhibition of human UO31 cells at 10 uM after 48 hrs by sulforhodamine B assay; settings: UO-31, 48 h, values are per cent of control

N#C/C(=C\c1cc2ccccc2s1)c1ccc2c(c1)OCO2
GI50 (NCI-H522): 20 nM
GI50 [1]: 1640 nM
growth, % of control at 10 µM [2]: 72.8%
GI50 [3]: 270 nM
growth, % of control at 10 µM [4]: 58.5%
GI50 [5]: 60 nM
GI50 [6]: 50 nM
growth, % of control at 10 µM [7]: 34.3%
GI50 [8]: 70 nM
GI50 (MDA-MB-435): 20 nM
GI50 (CCRF-CEM [9]): 50 nM
GI50 [10]: 60 nM
GI50 [11]: 80 nM
growth, % of control at 10 µM [12]: 6.4%
growth, % of control at 10 µM (MCF7): 16.3%
growth, % of control at 10 µM [13]: 17.4%
GI50 [14]: 40 nM
growth, % of control at 10 µM (SK-MEL-28 [15]): 60.6%
GI50 [16]: 40 nM
GI50 [17]: 40 nM
GI50 (A549): 90 nM
GI50 [18]: 230 nM
growth, % of control at 10 µM [19]: 0.5%
GI50 (SK-MEL-2 [20]): 40 nM
GI50 [21]: 17000 nM
growth, % of control at 10 µM (CCRF-CEM [22]): 16.8%
growth, % of control at 10 µM (Malme-3M): 55.1%
GI50 [23]: 190 nM
growth, % of control at 10 µM (786-0): 44.7%
GI50 [24]: 30 nM
growth, % of control at 10 µM [25]: -2.6%
GI50 (KM12): 50 nM
GI50 [26]: 1270 nM
GI50 (SK-MEL-28 [27]): 240 nM
GI50 [28]: 60 nM
growth, % of control at 10 µM [29]: 0.5%
GI50 (SR): 30 nM
growth, % of control at 10 µM [30]: 9.3%
growth, % of control at 10 µM (SK-MEL-2 [31]): 29.2%
GI50 [32]: 50 nM
growth, % of control at 10 µM [33]: 25.8%
growth, % of control at 10 µM [34]: -29.5%
growth, % of control at 10 µM [35]: 60.8%
growth, % of control at 10 µM [36]: 34.9%
